Data taken from ChEMBL document CHEMBL4411297, “Discovery, synthesis and anti-atherosclerotic activities of a novel selective sphingomyelin synthase 2 inhibitor” (Eur J Med Chem, 2019).
Calls of active or inactive are those of the source. The calls are words filed in the database; no cut-off is given here.

What was measured:
[1] = organism: Homo sapiens; assay: Selectivity ratio of IC50 for purified SMS1 (unknown origin) to IC50 for purified SMS2 (unknown origin)
[2] = target: T1, Phosphatidylcholine:ceramide cholinephosphotransferase 2 (Homo sapiens) (UniProt Q8NHU3); assay: Inhibition of SMS2 in human HuH7 cells assessed as down regulation of apoB secretion incubated for 17 hrs followed by further incubation for 2 hrs in presence of [35S]-methionine; format: cell-based
T1 sequence (whole entry): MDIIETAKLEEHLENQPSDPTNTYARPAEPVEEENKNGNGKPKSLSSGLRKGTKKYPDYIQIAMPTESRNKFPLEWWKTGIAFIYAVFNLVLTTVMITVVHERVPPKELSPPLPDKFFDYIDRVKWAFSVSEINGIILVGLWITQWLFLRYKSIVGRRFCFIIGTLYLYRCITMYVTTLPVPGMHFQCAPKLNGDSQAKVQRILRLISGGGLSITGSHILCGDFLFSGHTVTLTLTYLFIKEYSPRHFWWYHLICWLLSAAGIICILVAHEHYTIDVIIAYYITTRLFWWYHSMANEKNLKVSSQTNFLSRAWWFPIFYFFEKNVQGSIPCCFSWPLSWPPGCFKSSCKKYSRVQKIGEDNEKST
In short: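 Huh7 human hepatoma cells treated with inhibitor 17 h, then pulse-labeled with [³⁵S]-methionine for 2 h with vehicle or compound; secreted [³⁵S]-apoB in medium detected and quantified.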

[3] = target: T2, Phosphatidylcholine:ceramide cholinephosphotransferase 2 (Mus musculus) (UniProt Q9D4B1); assay: Inhibition of SMS2 in C57BL/6J mouse bone marrow derived macrophages assessed as increase in [3H]-cholesterol efflux after 17 hrs by liquid scintillation analysis
T2 sequence (whole entry): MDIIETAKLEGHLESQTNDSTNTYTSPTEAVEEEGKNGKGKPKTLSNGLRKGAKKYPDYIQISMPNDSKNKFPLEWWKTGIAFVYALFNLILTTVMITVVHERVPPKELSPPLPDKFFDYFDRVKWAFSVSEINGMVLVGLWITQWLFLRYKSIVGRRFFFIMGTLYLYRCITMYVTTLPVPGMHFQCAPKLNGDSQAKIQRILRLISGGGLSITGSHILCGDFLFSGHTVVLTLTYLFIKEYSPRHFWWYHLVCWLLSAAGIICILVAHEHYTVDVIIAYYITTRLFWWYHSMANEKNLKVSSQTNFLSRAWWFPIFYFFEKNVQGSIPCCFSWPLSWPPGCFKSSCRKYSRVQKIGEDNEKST
In short: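 Bone marrow macrophages treated with inhibitor at various concentrations for 17 h, labeled with [³H]-cholesterol on acetylated LDL, equilibrated 1 h in DMEM/0.2% BSA, then given 50 µg/ml HDL; medium taken at 8 h. Efflux = medium radioactivity as percent of medium plus cell-lysate total, by scintillation counting.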

[4] = system: BMDM; assay: Inhibition of LPS-induced MCP1 production in C57BL/6J mouse bone marrow derived macrophages at 6.25 to 50 uM preincubated for 17 hrs followed by LPS-stimulation and measured after 6 hrs by ELISA; format: functional, cell-based
In short: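 Mouse bone marrow-derived macrophages exposed to a range of inhibitor concentrations for 17 h, then LPS 50 ng/ml for 6 h; IL-6 and MCP-1 in culture medium quantified by ELISA. Mean ± SD, n = 7.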

[5] = AUC (0 to 8 hrs) in C57BL/6J mouse at 100 mg/kg/day, ig by HPLC-MS/MS analysis; format: ADME, organism-based; design: dose 100 mg/kg/day, time < 8 hr, route intragastric; conditions: in vivo, po
In short: (§1)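 Male C57BL/6J mice, six to eight weeks old, about 20 g, fasted 12 h with free water. Given a single intragastric dose of 25, 50 or 100 mg/kg in 10% DMSO/30% PEG-100/0.9% NaCl. Blood taken retro-orbitally at 5 min to 8 h. Plasma protein-precipitated with methanol plus internal standard, then HPLC-MS/MS on a C18 column. Noncompartmental analysis, n = 6.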

[6] = Cmax in C57BL/6J mouse at 50 mg/kg/day, ig by HPLC-MS/MS analysis; format: ADME, organism-based; design: dose 50 mg/kg/day, route intragastric; conditions: in vivo, po; in short: as §1
[7] = MRT (0 to 8 hrs) in C57BL/6J mouse at 50 mg/kg/day, ig by HPLC-MS/MS analysis; format: ADME, organism-based; conditions: in vivo, po
In short: (§2)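 Male C57BL/6J mice (6–8 weeks, ~20 g), fasted 12 h, given a single intragastric dose of 25, 50 or 100 mg/kg in 10% DMSO/30% PEG/0.9% NaCl. Retro-orbital blood at 5 min to 8 h; plasma protein-precipitated with methanol plus internal standard, assayed by LC-MS/MS; noncompartmental analysis. Mean ± SD, n = 6.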

[8] = MRT (0 to infinity) in C57BL/6J mouse at 50 mg/kg/day, ig by HPLC-MS/MS analysis; format: ADME, organism-based; conditions: in vivo, po; in short: as §2
[9] = Apparent volume of distribution during terminal phase in C57BL/6J mouse at 25 mg/kg/day, ig by HPLC-MS/MS analysis; format: ADME, organism-based; conditions: in vivo, po, read-out: Vz/F; in short: as §1
[10] = system: Mus musculus; assay: Anti-atherosclerotic activity in apoE knockout mouse fed with western-type diet assessed as reduction in lymphocyte count at 40 mg/kg/day, ig for 7 weeks by flow cytometric analysis relative to control; format: functional; design: scale not given: the % may be the effect or the level left
In short: (§3)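 ApoE KO mice started at 8 weeks old on Western-type diet for 6 weeks. Then dosed by gavage daily with vehicle, 12.5 or 40 mg/kg for 7 weeks with the diet continued, 10 mice per group. Blood single-cell suspensions stained with antibodies in PBS and analysed by flow cytometry. Mean ± SD, n = 5.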

[11] = system: Mus musculus; assay: Anti-atherosclerotic activity in apoE knockout mouse fed with western-type diet assessed as reduction in CD11b+/CD11c+ dendritic cells at 12.5 mg/kg/day, ig for 7 weeks by flow cytometric analysis; format: functional, organism-based; in short: as §3
[12] = system: Mus musculus; assay: Anti-atherosclerotic activity in apoE knockout mouse fed with western-type diet assessed as reduction in lesions in whole aorta at 12.5 to 40 mg/kg/day, ig for 7 weeks by oil-red O staining-based assay relative to control; format: functional, organism-based
In short: (§4)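 ApoE KO mice fed Western-type diet, then given 12.5 or 40 mg/kg/day by gavage in 30% PEG-400/10% DMSO/0.9% NaCl for 7 weeks. Aortic root: H&E-stained 4 µm sections, mean lesion area from 6 sections per animal. Whole aorta: en face Oil Red O staining, percentage of area stained. Compared with vehicle, n = 10.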

[13] = system: Mus musculus; assay: Anti-atherosclerotic activity in apoE knockout mouse fed with western-type diet assessed as reduction in lesions in proximal aorta at 40 mg/kg/day, ig for 7 weeks by hematoxylin and eosin staining-based assay relative to control; format: functional; design: scale not given: the % may be the effect or the level left; in short: as §4

Ratio IC50 [1]: > 1400 | inhibition [2]: Dose-dependent effect | inhibition [3]: Dose-dependent effect | AUC at 8 h [5]: 13200 ng·h/mL | Cmax [6]: 6120 ng/mL | MRT [7]: 1.66 h | MRT inf [8]: 2.28 h | Vd/F [9]: 51.4 L
Structure (SMILES): CCc1ccccc1COc1ccccc1C(=O)Nc1cccnc1
inhibition [4]: Active | Activity [10]: 24% | Activity [11]: inactive | Activity [12]: Dose-dependent effect | Activity [13]: 50%
